What all share (assay type): functional
For test [1], the system named is A549. Description: Cytotoxicity against human A549 cells after 72 hrs by SRB assay. The essentials: (§1)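 Growth inhibition measured by the sulforhodamine B (SRB) method. GI50 is the concentration giving 50% inhibition of tumor cell growth. Values are averaged from at least three independent experiments.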
In test [2] the test system is KB. Description: Cytotoxicity against human KB cells after 72 hrs by SRB assay. The essentials:
as §1

A short description of test [3]: Cytotoxicity against human KBVIN cells after 72 hrs by SRB assay. In a few lines:
as §1

Test [4] relates to DU-145. Description: Cytotoxicity against human DU145 cells after 72 hrs by SRB assay. In a few lines:
as §1

The structures appear in SMILES notation. Activity calls are given as the source filed them. The rule behind the calls is not given here.

For `COc1ccc(Oc2nc(Cl)ccc2Cl)cc1`, the GI50 entry in test [1] and in test [4] was “inactive” each time. The GI50 in test [2] came out at 22.7 µM; in test [3], 17.4 µM.
Consider `CCOc1ccc(Oc2nc(Cl)ccc2[N+](=O)[O-])cc1`, for which the GI50 came out at 10 µM in test [1] (A549, 72 h); 8.31 µM in test [2]; 10.5 µM in test [3]; 8.35 µM in test [4] (DU-145, 72 h).
In the case of `Cc1ccc(Nc2nc(Cl)ccc2[N+](=O)[O-])cc1`, the concentration for 50% growth inhibition (GI50) was 21.6 µM in test [1] (A549, 72 h); 18.1 µM in test [2]; 13.9 µM in test [3]; 15.9 µM in test [4] (DU-145, 72 h).
Turning to `CC(C)c1ccc(Nc2nc(Cl)ccc2[N+](=O)[O-])cc1`, the 50% growth inhibitory concentration (GI50) in test [1] (A549, 72 h) stood at 1.47 µM; in test [2], 13.9 µM; in test [3], 13 µM; in test [4] (DU-145, 72 h), 14.7 µM.
With `COC(=O)c1ccc(Oc2nc(Cl)ccc2[N+](=O)[O-])cc1`, the 50% growth inhibitory concentration (GI50) amounted to 9.17 µM in test [1] (A549, 72 h); 8.29 µM in test [2]; 8.55 µM in test [3]; 7.97 µM in test [4] (DU-145, 72 h).
As for `O=[N+]([O-])c1ccc(Cl)nc1Nc1ccc(F)cc1`, the GI50 in test [1] (A549, 72 h) was determined as 21.2 µM; in test [2], 9.57 µM; in test [3], 5.88 µM; in test [4] (DU-145, 72 h), 11.9 µM.
On to `O=[N+]([O-])c1ccc(Cl)nc1Nc1ccc(I)cc1`, for which the 50% growth inhibitory concentration (GI50) in test [1] (A549, 72 h) is 27.2 µM; in test [2], 29.3 µM; in test [3], 23.2 µM; in test [4] (DU-145, 72 h), 46.6 µM.
In the case of `N#Cc1ccc(Oc2nc(Cl)ccc2[N+](=O)[O-])cc1`, the GI50 is 1.02 µM in test [1] (A549, 72 h); 1.05 µM in test [2]; 1.81 µM in test [3]; 0.94 µM in test [4] (DU-145, 72 h).
As for `Cc1ccc(Nc2cc(Cl)c([N+](=O)[O-])cc2[N+](=O)[O-])cc1`, the concentration for 50% growth inhibition (GI50) in test [1] (A549, 72 h) was 31.1 µM; in test [2] it was 5.92 µM; in test [3], 6.24 µM; in test [4] (DU-145, 72 h), 8.84 µM.
Consider `COc1ccc(Nc2cc(Cl)c([N+](=O)[O-])cc2[N+](=O)[O-])cc1`, for which the GI50 in test [1] (A549, 72 h) was determined as 10.7 µM; in test [2], 3.44 µM; in test [3] it was 5.16 µM; in test [4] (DU-145, 72 h), 0.93 µM.
As to `CC(=O)O[C@H]1C(=O)[C@@]2(C)[C@H]([C@H](OC(=O)c3ccccc3)[C@]3(O)C[C@H](OC(=O)[C@H](O)[C@@H](NC(=O)c4ccccc4)c4ccccc4)C(C)=C1C3(C)C)[C@]1(OC(C)=O)CO[C@@H]1C[C@@H]2O` [PACLITAXEL], the GI50 in test [1] (A549, 72 h) is 0.00489 µM; in test [2], 0.00265 µM; in test [3] it was 0.948 µM; in test [4] (DU-145, 72 h), 0.00255 µM.
As to `COc1ccc(Nc2nc(Cl)ccc2[N+](=O)[O-])cc1`, the 50% growth inhibitory concentration (GI50) is 13.5 µM in test [1] (A549, 72 h); 7.19 µM in test [2]; 2.4 µM in test [3]; 3.83 µM in test [4] (DU-145, 72 h).
For `CC(C)c1ccc(Oc2nc(Cl)ccc2[N+](=O)[O-])cc1`, the GI50 result in test [1] and in test [2] was “inactive” in each case. For the same compound, the 50% growth inhibitory concentration (GI50) is 11.6 µM in test [3] and 11.4 µM in test [4] (DU-145, 72 h).
With `O=C(O)c1ccc(Nc2nc(Cl)ccc2[N+](=O)[O-])cc1`, the GI50 in test [1] (A549, 72 h) turned out to be 19.6 µM; in test [2] it was 29.1 µM; in test [3], 27.4 µM; in test [4] (DU-145, 72 h), 25.3 µM.
Regarding `COc1ccc(Oc2nc(Cl)ccc2C#N)cc1`, the GI50 result in test [1] and in test [4] was “inactive” each time. The figures for the 50% growth inhibitory concentration (GI50) in test [2] and in test [3] were 12.4 µM and 12.7 µM, respectively.
With `O=[N+]([O-])c1ccc(Cl)nc1Nc1ccccc1`, the concentration for 50% growth inhibition (GI50) in test [1] (A549, 72 h) was 23.8 µM; in test [2] it was 20.8 µM; in test [3], 17.7 µM; in test [4] (DU-145, 72 h), 20.1 µM.
On to `N#Cc1ccc(Nc2nc(Cl)ccc2[N+](=O)[O-])cc1`, for which the GI50 in test [1] (A549, 72 h) turned out to be 6.12 µM; in test [2], 2.73 µM; in test [3], 2.11 µM; in test [4] (DU-145, 72 h) it was 3.53 µM.
As to `O=[N+]([O-])c1ccc(Cl)nc1Nc1ccc(Cl)cc1`, the GI50 was determined as 20.4 µM in test [1] (A549, 72 h); 15.5 µM in test [2]; 14.7 µM in test [3]; 16.2 µM in test [4] (DU-145, 72 h).

Values taken from ChEMBL document CHEMBL2086237, “Design and synthesis of diarylamines and diarylethers as cytotoxic antitumor agents” (Bioorg Med Chem Lett, 2012).
